Results reported in ChEMBL document CHEMBL5335797, “Design, Synthesis, and Evaluation of New 1H-Benzo[d]imidazole Based PqsR Inhibitors as Adjuvant Therapy for Pseudomonas aeruginosa Infections” (J Med Chem, 2024).
Values belong to the compound of their own block, whether it stands above or below them. Activity calls are given as the source filed them. The rule behind the calls is not given here.

Experiments:
[1] = Inhibition of Pseudomonas aeruginosa pqsA-lux complex expressed in Pseudomonas aeruginosa PA14 by bioluminescent reporter assay
How it was run: (§1)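 Reporter strains PAO1-L and PA14 carrying chromosomal mCTX::PpqsA-lux, grown in LB at 37 °C. Inhibition read as reduced luminescence. Single-point screen at 10 μM from 10 mM DMSO stock; dose–response curves in both strains; mean ± SD, n = 2.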

[2] = molecular target: T1, Transcriptional regulator MvfR (Pseudomonas aeruginosa PA14) (UniProt A0A072ZLE6); experiment: Antagonist activity at PqsR in wild-type Pseudomonas aeruginosa PAO1-L assessed as inhibition of pyocyanin level at 3 times IC50 incubated for 16 hrs by absorbance based assay relative to control; settings: filed as antagonist
T1 sequence (whole entry): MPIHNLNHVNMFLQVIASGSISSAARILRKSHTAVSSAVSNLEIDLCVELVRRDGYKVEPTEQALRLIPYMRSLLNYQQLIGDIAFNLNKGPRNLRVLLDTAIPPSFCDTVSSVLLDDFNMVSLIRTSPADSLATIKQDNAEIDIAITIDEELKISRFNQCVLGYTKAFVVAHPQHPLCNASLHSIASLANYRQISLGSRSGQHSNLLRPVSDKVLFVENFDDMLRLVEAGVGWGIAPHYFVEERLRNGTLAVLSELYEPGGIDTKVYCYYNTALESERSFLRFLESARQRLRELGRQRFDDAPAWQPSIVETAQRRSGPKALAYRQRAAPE

[3] = tested on: Pseudomonas aeruginosa; experiment: Inhibition of Pseudomonas aeruginosa pqsA-lux complex expressed in Pseudomonas aeruginosa PA14 at 10 uM by bioluminescent reporter assay; how it was run: as §1
[4] = tested on: Pseudomonas aeruginosa; experiment: Inhibition of Pseudomonas aeruginosa pqsA-lux complex expressed in Pseudomonas aeruginosa PAO1-L at 10 uM by bioluminescent reporter assay; how it was run: as §1
[5] = Inhibition of Pseudomonas aeruginosa pqsA-lux complex expressed in Pseudomonas aeruginosa PAO1-L by bioluminescent reporter assay; how it was run: as §1
[6] = tested on: A549; experiment: Cytotoxicity against human A549 cells assessed as cell viability upto 100 uM incubated for 24 hrs by resazurin reduction assay; format: toxicity, cell-based; settings: a549, 24 h
How it was run: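 A549 cells in DMEM with 10% FBS and 1% PSN, seeded at 1 × 10^4 cells/well. Compound at 1, 50 and 100 μM in sextuplicate, 24 h at 37 °C and 5% CO2. Vehicle control 1% DMSO; positive control 100 μM K2Cr2O7. Alamar blue added for 4–6 h, fluorescence read at ex 510/em 590 nm, normalized to DMSO.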

[7] = molecular target: T1, Transcriptional regulator MvfR (Pseudomonas aeruginosa PA14); experiment: Antagonist activity at PqsR in Pseudomonas aeruginosa LESB58 clinical isolate assessed as inhibition of pyocyanin level at 200 nM incubated for 16 hrs by absorbance based assay; settings: filed as antagonist
[8] = molecular target: T1, Transcriptional regulator MvfR (Pseudomonas aeruginosa PA14); experiment: Antagonist activity at PqsR in Pseudomonas aeruginosa IPCD1350 clinical isolate assessed as reduction in HQNO level at 0.2 uM by LCMS/MS analysis relative to control; parameters: scale not given: the % may be the effect or the level left
[9] = molecular target: T1, Transcriptional regulator MvfR (Pseudomonas aeruginosa PA14); experiment: Antagonist activity at PqsR in wild-type Pseudomonas aeruginosa PA14 assessed as reduction in HHQ level at 0.2 uM by LCMS/MS analysis; settings: filed as antagonist
[10] = molecular target: T1, Transcriptional regulator MvfR (Pseudomonas aeruginosa PA14); experiment: Antagonist activity at PqsR in wild-type Pseudomonas aeruginosa PAO1-L assessed as reduction in PQS level at 0.2 uM by LCMS/MS analysis; settings: filed as antagonist
[11] = molecular target: T1, Transcriptional regulator MvfR (Pseudomonas aeruginosa PA14); experiment: Antagonist activity at PqsR in Pseudomonas aeruginosa LESB58 clinical isolate assessed as reduction in HQNO level at 0.2 uM by LCMS/MS analysis relative to control; parameters: scale not given: the % may be the effect or the level left
[12] = tested on: Pseudomonas aeruginosa; experiment: Inhibition of biofilm formation in Pseudomonas aeruginosa PAO1-L at 10 uM incubated for 6 to 24 hrs by SYTO9/PI staining based confocal laser scanning microscopy; format: functional, organism-based; settings: time 6-24 hrs
How it was run: (§2)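 PAO1-L biofilms grown on glass coverslips in a rolling bioreactor (20 rpm) in FAB 10 mM glucose, inoculated at OD600 0.01, 30 °C for 24 h with 10 μM compound from the start. Then PBS wash and 6 or 24 h in fresh medium with 60 μg/mL ciprofloxacin, 20 μM compound, or both. LIVE/DEAD BacLight staining, CLSM; live/dead ratios against untreated.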

[13] = molecular target: T1, Transcriptional regulator MvfR (Pseudomonas aeruginosa PA14); experiment: Antagonist activity at PqsR in wild-type Pseudomonas aeruginosa PA14 assessed as inhibition of pyocyanin level at 200 nM incubated for 16 hrs by absorbance based assay; settings: filed as antagonist
[14] = tested on: Pseudomonas aeruginosa; experiment: Inhibition of biofilm formation in GFP-labeled Pseudomonas aeruginosa PAO1-L at 1 uM incubated for 16 hrs by PI staining based confocal laser scanning microscopy; format: functional, organism-based
How it was run: (§3)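 GFP-tagged strain (pMMG) grown in RPMI-1640 with 20 mM glucose and 2 μM FeCl3. Seeded at OD600 0.01 on glass coverslips, static 1.5 h at 37 °C. Compound added at 1 μM, then shaken at 60 rpm and 37 °C for 16 h. Tobramycin 100 μg/mL plus propidium iodide 2 μM for a further 2 or 6 h. CLSM, 5 random z-stacks per coverslip.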

[15] = molecular target: T1, Transcriptional regulator MvfR (Pseudomonas aeruginosa PA14); experiment: Antagonist activity at PqsR in wild-type Pseudomonas aeruginosa PA14 assessed as reduction in PQS level at 0.2 uM by LCMS/MS analysis; settings: filed as antagonist
[16] = molecular target: T1, Transcriptional regulator MvfR (Pseudomonas aeruginosa PA14); experiment: Antagonist activity at PqsR in Pseudomonas aeruginosa IPCD1451 clinical isolate assessed as reduction in HQNO level at 0.2 uM by LCMS/MS analysis
[17] = molecular target: T1, Transcriptional regulator MvfR (Pseudomonas aeruginosa PA14); experiment: Antagonist activity at PqsR in Pseudomonas aeruginosa IPCD1331 clinical isolate assessed as reduction in HHQ level at 0.2 uM by LCMS/MS analysis
[18] = molecular target: T1, Transcriptional regulator MvfR (Pseudomonas aeruginosa PA14); experiment: Antagonist activity at PqsR in Pseudomonas aeruginosa IPCD1331 clinical isolate assessed as reduction in PQS level at 0.2 uM by LCMS/MS analysis
[19] = molecular target: T1, Transcriptional regulator MvfR (Pseudomonas aeruginosa PA14); experiment: Antagonist activity at PqsR in Pseudomonas aeruginosa IPCD1350 clinical isolate assessed as inhibition of pyocyanin level at 200 nM incubated for 16 hrs by absorbance based assay; settings: filed as antagonist
[20] = molecular target: T1, Transcriptional regulator MvfR (Pseudomonas aeruginosa PA14); experiment: Antagonist activity at PqsR in Pseudomonas aeruginosa IPCD1331 clinical isolate assessed as reduction in HQNO level at 0.2 uM by LCMS/MS analysis relative to control; parameters: scale not given: the % may be the effect or the level left
[21] = molecular target: T1, Transcriptional regulator MvfR (Pseudomonas aeruginosa PA14); experiment: Antagonist activity at PqsR in Pseudomonas aeruginosa IPCD48 clinical isolate assessed as reduction in HQNO level at 0.2 uM by LCMS/MS analysis relative to control; parameters: scale not given: the % may be the effect or the level left
[22] = molecular target: T1, Transcriptional regulator MvfR (Pseudomonas aeruginosa PA14); experiment: Antagonist activity at PqsR in Pseudomonas aeruginosa IPCD1331 clinical isolate assessed as inhibition of pyocyanin level at 200 nM incubated for 16 hrs by absorbance based assay; settings: filed as antagonist
[23] = molecular target: T1, Transcriptional regulator MvfR (Pseudomonas aeruginosa PA14); experiment: Antagonist activity at PqsR in Pseudomonas aeruginosa LESB58 clinical isolate assessed as reduction in AQ level at 0.2 uM by LCMS/MS analysis; settings: filed as antagonist
[24] = molecular target: T1, Transcriptional regulator MvfR (Pseudomonas aeruginosa PA14); experiment: Antagonist activity at PqsR in wild-type Pseudomonas aeruginosa PAO1-L assessed as inhibition of pyocyanin level at 200 nM incubated for 16 hrs by absorbance based assay; settings: filed as antagonist
[25] = molecular target: T1, Transcriptional regulator MvfR (Pseudomonas aeruginosa PA14); experiment: Antagonist activity at PqsR in Pseudomonas aeruginosa IPCD48 clinical isolate assessed as inhibition of pyocyanin level at 200 nM incubated for 16 hrs by absorbance based assay; settings: filed as antagonist
[26] = tested on: Pseudomonas aeruginosa; experiment: Potentiation of Ciprofloxacin-induced antibiofilm activity in Pseudomonas aeruginosa PAO1-L at 10 uM incubated for 6 to 24 hrs by SYTO9/PI staining based confocal laser scanning microscopy; format: functional, organism-based; settings: time 6-24 hrs; how it was run: as §2
[27] = tested on: Pseudomonas aeruginosa; experiment: Potentiation of Tobramycin-induced antibiofilm activity in Pseudomonas aeruginosa PAO1-L at 1 uM preincubated for 16 hrs followed by tobramycin addition measured for 2 to 6 hrs by PI staining based confocal laser scanning microscopy; format: functional, organism-based; settings: time 18-22 hrs; how it was run: as §3
[28] = molecular target: T1, Transcriptional regulator MvfR (Pseudomonas aeruginosa PA14); experiment: Antagonist activity at PqsR in Pseudomonas aeruginosa IPCD48 clinical isolate assessed as reduction in PQS level at 0.2 uM by LCMS/MS analysis; settings: filed as antagonist
[29] = molecular target: T1, Transcriptional regulator MvfR (Pseudomonas aeruginosa PA14); experiment: Antagonist activity at PqsR in wild-type Pseudomonas aeruginosa PAO1-L assessed as reduction in HHQ level at 0.2 uM by LCMS/MS analysis; settings: filed as antagonist
[30] = molecular target: T1, Transcriptional regulator MvfR (Pseudomonas aeruginosa PA14); experiment: Antagonist activity at PqsR in Pseudomonas aeruginosa IPCD1451 clinical isolate assessed as inhibition of pyocyanin level at 200 nM incubated for 16 hrs by absorbance based assay
[31] = molecular target: T1, Transcriptional regulator MvfR (Pseudomonas aeruginosa PA14); experiment: Antagonist activity at PqsR in wild-type Pseudomonas aeruginosa PA14 assessed as reduction in HQNO level at 0.2 uM by LCMS/MS analysis relative to control; parameters: scale not given: the % may be the effect or the level left
[32] = molecular target: T1, Transcriptional regulator MvfR (Pseudomonas aeruginosa PA14); experiment: Antagonist activity at PqsR in Pseudomonas aeruginosa IPCD48 clinical isolate assessed as reduction in HHQ level at 0.2 uM by LCMS/MS analysis; settings: filed as antagonist
[33] = molecular target: T1, Transcriptional regulator MvfR (Pseudomonas aeruginosa PA14); experiment: Antagonist activity at PqsR in wild-type Pseudomonas aeruginosa PAO1-L assessed as reduction in HQNO level at 0.2 uM by LCMS/MS analysis relative to control; parameters: scale not given: the % may be the effect or the level left

Compound: CC(C)n1c(NCC(N)COc2ccc(CC#N)cc2)nc2ccc(Cl)cc21 (stereo not given)
- IC50 [1]: Not Active

Compound: Cn1c(SCC(O)COc2ccc(CC#N)cc2)nc2ccc(Cl)cc21 (stereo not given)
- inhibition [3]: inactive
- inhibition [4]: inactive

Compound: N#CCc1ccc(OCC(O)CNc2nc3ccc(Cl)cc3n2C2CCC2)cc1 (stereo not given)
- inhibition [2]: > 50%

Compound: N#CCc1ccc(OCC(O)CNc2nc3ccc(Cl)cc3s2)cc1 (stereo not given)
- inhibition [3]: inactive
- inhibition [4]: inactive

Compound: CN1CCC(n2c(NCC(O)COc3ccc(CC#N)cc3)nc3ccc(Cl)cc32)CC1 (stereo not given)
- IC50 [5]: Not Active
- IC50 [1]: Not Active

Compound: N#CCc1ccc(OCC(O)CNc2nc3ccc(Cl)cc3n2C2CC2)cc1 (stereo not given)
- inhibition [2]: > 50%

Compound: Cn1c(NCC(O)COc2ccc(CC#N)cc2)nc2ccc(C(F)(F)F)cc21 (stereo not given)
- IC50 ([5]; read-out: IC50): 1500 nM
- IC50 [1]: Not Active

Compound: N#CCc1ccc(OCC(O)CNc2nc3ccc(Cl)cc3o2)cc1 (stereo not given)
- inhibition [3]: inactive
- inhibition [4]: inactive

Compound: Cn1c(NCC(O)COc2ccc(CC#N)cc2)nc2cc(Cl)c(Cl)cc21 (stereo not given)
- IC50 [5]: Not Active
- IC50 [1]: Not Active

Compound: CC(C)n1c(NCC(O)COc2ccc(CC#N)cc2F)nc2ccc(Cl)cc21 (stereo not given)
- inhibition [2]: > 50%
- Activity [6]: Non-Toxic

Compound: CC(C)n1c(NCC(O)COc2ccc(CC#N)c(F)c2)nc2ccc(Cl)cc21 (stereo not given)
- inhibition [2]: > 50%

Compound: Cn1c(NCC(O)COc2ccc(CC#N)cc2)nc2cc(Cl)ccc21 (stereo not given)
- IC50 [5]: Not Active
- IC50 [1]: Not Active

Continued, in another order:

- IC50 [1]: Not Active
Compound: N#CCc1ccc(OCC(O)CNc2nc3ccc(Cl)cc3n2CCOCc2ccccc2)cc1 (stereo not given)

- inhibition [2]: > 50%
Compound: Cn1c(NCC(O)COc2ccc(CC#N)cc2)nc2ccc(Cl)cc21 (stereo not given)

- IC50 [5]: Not Active
- IC50 [1]: Not Active
Compound: CN(C)CCn1c(NCC(O)COc2ccc(CC#N)cc2)nc2ccc(Cl)cc21 (stereo not given)

- inhibition [2]: > 50%
Compound: CCn1c(NCC(O)COc2ccc(CC#N)cc2)nc2ccc(Cl)cc21 (stereo not given)

- inhibition [2]: > 50%
Compound: COCCn1c(NCC(O)COc2ccc(CC#N)cc2)nc2ccc(Cl)cc21 (stereo not given)

- inhibition [2]: > 50%
Compound: N#CCc1ccc(OCC(O)CNc2nc3ccc(Cl)cc3n2CCO)cc1 (stereo not given)

- inhibition [7]: Active
- Activity [8]: 20%
- Activity [9]: Active
- Activity [10]: Active
- Activity [11]: 20%
- inhibition [13]: Active
- Activity [15]: Active
- Activity [16]: inactive
- Activity [17]: inactive
- Activity [18]: inactive
- inhibition [19]: Active
- Activity [20]: 20%
- Activity [21]: 20%
- inhibition [22]: Active
- Activity [23]: Active
- inhibition [24]: Active
- inhibition [25]: Active
- Activity [28]: Active
- Activity [29]: Active
- inhibition [30]: inactive
- Activity [31]: 20%
- Activity [32]: Active
- Activity [33]: 20%
Compound: CC(C)n1c(NCC(O)COc2ccc(CC#N)cc2)nc2ccc(Cl)cc21 (stereo not given)
- inhibition [12]: inactive
- inhibition [14]: inactive
- Activity [26]: Active
- Activity [6]: Non-Toxic
- Activity [27]: Active
